According to ChEMBL document CHEMBL1156353, “Synthetic secofriedelane and friedelane derivatives as inhibitors of human lymphocyte proliferation and growth of human cancer cell lines in vitro” (J Nat Prod, 2001):
Active and inactive are the calls of the source. The rule behind the calls is not given here.

Legend:
UACC-62 = test: Cytotoxicity against human UACC62 cells by SRB assay; format: functional
In short: (§1)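 Lines from NCI, kept adherent in RPMI-1640 with 5% heat-inactivated FBS, 2 mM glutamine, 50 µg/mL gentamicin, 37 °C, 5% CO2; plated at densities ensuring exponential growth. Growth measured by NCI screening protocol with sulforhodamine B staining; GI50 per NCI method, means ± SEM from 3-6 independent experiments in duplicate. Compounds from DMSO stocks.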

T-cell [1] = test: Inhibition of PHA-induced human T cell proliferation at 100 uM after 24 hrs by MTT assay; format: functional, cell-based
TK-10 = test: Cytotoxicity against human TK10 cells by SRB assay; format: functional; in short: as §1
NCI-H460 = test: Cytotoxicity against human NCI-H460 cells by SRB assay; format: functional; in short: as §1
MCF7 = test: Cytotoxicity against human MCF7 cells by SRB assay; format: functional; in short: as §1
SF-268 = test: Cytotoxicity against human SF268 cells by SRB assay; format: functional; in short: as §1
[2] = Cytotoxicity against human T cells assessed as cell viability at IC50 after 24 hrs by MTT assay; format: cell-based; conditions: read-out: Activity
In short: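 Peripheral blood mononuclear cells from healthy volunteers (Histopaque-1077), (2-3) × 10⁶ cells/mL in RPMI-1640 with 10% heat-inactivated FBS, 2 mM glutamine, gentamicin, exposed 24 h to compound; MTT (1 mg/mL) 4 h, formazan dissolved in SDS/DMF pH 4.7 overnight at 37 °C, OD 550 nm. Viability as % of unexposed cells; below 70% counted as toxic.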

[3] = (§2) Inhibition of PHA-induced human T cell proliferation after 24 hrs by MTT assay; format: functional, cell-based
In short: (§3)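 Human peripheral blood mononuclear cells (Histopaque-1077 isolation) stimulated with PHA 10 µg/mL as T-mitogen, in RPMI-1640 with 10% heat-inactivated FBS, 2 mM glutamine; compounds from DMSO stocks; colorimetric MTT read-out; cyclosporin A positive control. IC50 as means ± SEM from 3-6 independent experiments in duplicate.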

T-cell [4] = test: as §2; format: functional, cell-based; in short: as §3

Row | Compound | GI50 (UACC-62) | Activity (T-cell [1]) | GI50 (TK-10) | GI50 (NCI-H460) | GI50 (MCF7) | GI50 (SF-268) | viability at 24 h [2] | IC50 [3] | Activity (T-cell [4])
1 | C[C@H]1[C@H](O)C(=O)C[C@@H]2[C@]1(C)CC[C@H]1[C@@]2(C)CC[C@@]2(C)[C@@H]3CC(C)(C)CC[C@]3(C)CC[C@]12C | > 100 µM | inactive | > 100 µM | > 100 µM | > 100 µM | > 100 µM |  |  | 
2 | CC(=O)O[C@@H]1CC[C@@H]2[C@](C)(CC[C@H]3[C@@]2(C)CC[C@@]2(C)[C@@H]4CC(C)(C)CC[C@]4(C)CC[C@]32C)[C@H]1C |  | inactive |  |  |  |  |  |  | 
3 | C[C@H]1[C@H](O)CC[C@@H]2[C@]1(C)CC[C@H]1[C@@]2(C)CC[C@@]2(C)[C@@H]3CC(C)(C)CC[C@]3(C)CC[C@]12C | > 100 µM | inactive | > 100 µM | > 100 µM | > 100 µM | > 100 µM |  |  | 
4 | COc1cccc2c1C(=O)c1c(O)c3c(c(O)c1C2=O)C[C@@](O)(C(=O)CO)C[C@@H]3O[C@H]1C[C@H](N)[C@H](O)[C@H](C)O1 [DOXORUBICIN] | 0.094 µM |  | 0.57 µM | 0.0081 µM | 0.055 µM | 0.093 µM |  |  | 
5 | C[C@H]1[C@@H](O)CC[C@@H]2[C@]1(C)CC[C@H]1[C@@]2(C)CC[C@@]2(C)[C@@H]3CC(C)(C)CC[C@]3(C)CC[C@]12C [EPIFRIEDELINOL] | > 100 µM | inactive | > 100 µM | > 100 µM | > 100 µM | > 100 µM |  |  | 
6 | COC(=O)[C@H](C)[C@@]1(C)CC[C@H]2[C@@](C)(CC[C@@]3(C)[C@@H]4CC(C)(C)CC[C@]4(C)CC[C@]23C)[C@@H]1CC=O | > 100 µM | inactive | > 100 µM | > 100 µM | > 100 µM | > 100 µM |  |  | 
7 | C[C@H]1C(=O)CC[C@@H]2[C@]1(C)CC[C@H]1[C@@]2(C)CC[C@@]2(C)[C@@H]3CC(C)(C)CC[C@]3(C)CC[C@]12C [FRIEDELINE] | > 100 µM | inactive | > 100 µM | > 100 µM | > 100 µM | > 100 µM |  |  | 
8 | C[C@@H](C(=O)O)[C@@]1(C)CC[C@H]2[C@@](C)(CC[C@@]3(C)[C@@H]4CC(C)(C)CC[C@]4(C)CC[C@]23C)[C@@H]1CC=O | 9.9 µM |  | 10.1 µM | 5.4 µM | 7 µM | 17.2 µM | 89% | 10.7 µM | Dose-dependent effect
9 | CC1=C(O)C(=O)C[C@H]2[C@]3(C)CC[C@@]4(C)[C@@H]5CC(C)(C)CC[C@]5(C)CC[C@]4(C)[C@H]3CC[C@]12C | > 100 µM | inactive | > 100 µM | > 100 µM | > 100 µM | > 100 µM |  |  | 
10 | C[C@H]1C(=O)C=C[C@@H]2[C@]1(C)CC[C@H]1[C@@]2(C)CC[C@@]2(C)[C@@H]3CC(C)(C)CC[C@]3(C)CC[C@]12C | > 100 µM | inactive | > 100 µM | > 100 µM | > 100 µM | > 100 µM |  |  | 
11 | C[C@H]1[C@@H](O)[C@H](O)C[C@@H]2[C@]1(C)CC[C@H]1[C@@]2(C)CC[C@@]2(C)[C@@H]3CC(C)(C)CC[C@]3(C)CC[C@]12C [PACHYSANDIOL A] | 83.3 µM |  | 95.7 µM | 79.4 µM | 66.4 µM | 15.5 µM | 113% | 79.1 µM | Dose-dependent effect
12 | C[C@H]1C(=O)[C@H](O)C[C@@H]2[C@]1(C)CC[C@H]1[C@@]2(C)CC[C@@]2(C)[C@@H]3CC(C)(C)CC[C@]3(C)CC[C@]12C | 86 µM |  | 90.5 µM | 67.8 µM | 59.5 µM | 95.8 µM | 92.7% | 82.3 µM | Dose-dependent effect
